Results on four compounds are retold here after ChEMBL document CHEMBL1154186, “Synthesis, kinase inhibitory potencies, and in vitro antiproliferative evaluation of new Pim kinase inhibitors” (J Med Chem, 2009).

Experiment [1] concerns the target Mitogen-activated protein kinase 8 (Homo sapiens) (UniProt P45983). The experiment can be described thus: Inhibition of JNK1 assessed as residual enzyme activity at 10 uM relative to untreated control. Summed up: (§1)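 Kinases of human origin, except CK1δ, which is rat. Run in 50 mM Tris/HCl pH 7.5, 0.1 mM EGTA, 0.1% 2-mercaptoethanol and 10 mM Mg acetate, with [γ-33P]ATP at 20 µM, 30 min at 21 °C. Acid-stopped and captured on P81 filters. Compound tested at 10 µM; residual % of uninhibited control, duplicate determinations.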

The target in experiment [2] is T1, Mitogen-activated protein kinase 15 (Homo sapiens) (UniProt Q8TD08).
T1 sequence (whole entry): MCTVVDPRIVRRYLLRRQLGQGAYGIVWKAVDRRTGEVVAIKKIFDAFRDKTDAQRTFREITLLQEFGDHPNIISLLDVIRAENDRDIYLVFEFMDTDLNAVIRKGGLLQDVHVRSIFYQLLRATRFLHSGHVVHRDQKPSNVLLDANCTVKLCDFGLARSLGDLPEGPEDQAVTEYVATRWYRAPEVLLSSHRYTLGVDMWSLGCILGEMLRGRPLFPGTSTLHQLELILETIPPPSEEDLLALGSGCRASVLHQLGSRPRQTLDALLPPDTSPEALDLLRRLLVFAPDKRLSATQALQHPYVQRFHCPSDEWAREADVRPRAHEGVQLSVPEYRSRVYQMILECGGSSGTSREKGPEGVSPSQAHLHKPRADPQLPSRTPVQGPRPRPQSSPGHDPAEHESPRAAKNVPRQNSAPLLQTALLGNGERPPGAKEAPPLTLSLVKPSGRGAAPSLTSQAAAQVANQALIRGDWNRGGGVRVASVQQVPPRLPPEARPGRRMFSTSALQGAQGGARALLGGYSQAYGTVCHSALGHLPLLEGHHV
The experiment can be described thus: Inhibition of ERK8 assessed as residual enzyme activity at 10 uM relative to untreated control. Summed up:
(§2)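 Radiometric filter-binding assay at 21 °C for 30 min. Mix: 50 mM Tris/HCl pH 7.5, 0.1 mM EGTA, 0.1% 2-mercaptoethanol, 10 mM Mg acetate and [γ-33P]ATP (800 cpm/pmol) at 5 µM. Stopped with orthophosphoric acid and spotted on P81. Compound at 10 µM; activity given as % remaining versus no-inhibitor control, duplicates. Kinases human full-length unless noted.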

Experiment [3] addresses Tyrosine-protein kinase CSK (Homo sapiens) (UniProt P41240). The experiment can be described thus: Inhibition of CSK assessed as residual enzyme activity at 10 uM relative to untreated control. Summed up: as §1
Experiment [4] can be described thus: Inhibition of PHK assessed as residual enzyme activity at 10 uM relative to untreated control.
The target of experiment [5] is Serine/threonine-protein kinase PLK1 (Homo sapiens) (UniProt P53350). The experiment can be described thus: Inhibition of PLK1 assessed as residual enzyme activity at 10 uM relative to untreated control. The method, boiled down:
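30 min at 21 °C in the presence of 10 µM inhibitor. Incorporation read after P81 filter capture. Reported as % activity remaining relative to control, duplicates.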

Experiment [6] concerns the target Aurora kinase B (Homo sapiens) (UniProt Q96GD4). The experiment can be described thus: Inhibition of AURORA B assessed as residual enzyme activity at 10 uM relative to untreated control. The method, boiled down: as §1
Experiment [7] deals with T2, Serine/threonine-protein kinase Nek2 (Homo sapiens) (UniProt P51955).
T2 sequence (whole entry): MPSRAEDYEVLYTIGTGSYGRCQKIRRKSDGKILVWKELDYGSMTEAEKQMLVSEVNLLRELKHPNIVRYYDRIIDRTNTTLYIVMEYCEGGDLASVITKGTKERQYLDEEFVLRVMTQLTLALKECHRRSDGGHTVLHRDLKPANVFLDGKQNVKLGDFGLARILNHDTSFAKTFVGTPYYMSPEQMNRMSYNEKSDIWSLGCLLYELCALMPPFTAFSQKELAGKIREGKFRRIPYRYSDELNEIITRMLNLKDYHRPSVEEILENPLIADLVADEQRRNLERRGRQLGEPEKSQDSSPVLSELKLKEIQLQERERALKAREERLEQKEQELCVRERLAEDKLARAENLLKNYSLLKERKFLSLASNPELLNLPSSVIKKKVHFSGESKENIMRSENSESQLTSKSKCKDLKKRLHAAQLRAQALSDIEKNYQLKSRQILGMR
The experiment in a line: Inhibition of NEK2alpha assessed as residual enzyme activity at 10 uM relative to untreated control. Summed up: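 Assayed with [γ-33P]ATP at 50 µM and 10 mM Mg acetate in 50 mM Tris/HCl pH 7.5, 0.1 mM EGTA, 0.1% 2-mercaptoethanol, 30 min, 21 °C. Phosphoric acid stop, P81 filter capture. ERK2 and Lck are mouse; AMPK is rat. 10 µM compound; % activity remaining relative to control without inhibitor, duplicates.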

In experiment [8] the target is Serine/threonine-protein kinase Nek7 (Homo sapiens) (UniProt Q8TDX7). The experiment in a line: Inhibition of NEK7 assessed as residual enzyme activity at 10 uM relative to untreated control. The method, boiled down: as §1
The target in experiment [9] is T3, Inhibitor of nuclear factor kappa-B kinase subunit beta (Homo sapiens) (UniProt O14920).
T3 sequence (whole entry): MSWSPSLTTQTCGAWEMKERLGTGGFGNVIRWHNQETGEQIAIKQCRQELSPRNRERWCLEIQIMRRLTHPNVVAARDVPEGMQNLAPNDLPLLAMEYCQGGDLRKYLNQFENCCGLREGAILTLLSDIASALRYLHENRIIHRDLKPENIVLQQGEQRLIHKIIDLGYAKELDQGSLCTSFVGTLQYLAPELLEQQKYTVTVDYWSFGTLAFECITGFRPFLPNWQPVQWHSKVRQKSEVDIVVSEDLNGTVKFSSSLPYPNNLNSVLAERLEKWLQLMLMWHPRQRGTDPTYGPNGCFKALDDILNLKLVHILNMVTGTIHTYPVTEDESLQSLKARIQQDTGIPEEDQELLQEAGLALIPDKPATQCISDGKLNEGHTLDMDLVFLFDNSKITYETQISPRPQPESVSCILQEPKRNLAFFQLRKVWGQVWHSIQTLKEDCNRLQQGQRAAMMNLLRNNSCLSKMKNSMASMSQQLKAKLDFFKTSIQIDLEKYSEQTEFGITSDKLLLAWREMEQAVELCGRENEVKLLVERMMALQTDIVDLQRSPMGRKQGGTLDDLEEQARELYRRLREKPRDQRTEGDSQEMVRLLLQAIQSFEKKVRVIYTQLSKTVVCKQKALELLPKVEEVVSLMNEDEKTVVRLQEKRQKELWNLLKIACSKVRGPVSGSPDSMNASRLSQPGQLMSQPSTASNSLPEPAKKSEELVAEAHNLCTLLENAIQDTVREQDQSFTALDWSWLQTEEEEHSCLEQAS
The experiment can be described thus: Inhibition of IKK-beta assessed as residual enzyme activity at 10 uM relative to untreated control. The method, boiled down:
as §2

In experiment [10] the target is Serine/threonine-protein kinase pim-1 (Homo sapiens) (UniProt P11309). The experiment can be described thus: Inhibition of Pim-1 assessed as residual enzyme activity at 10 uM relative to untreated control.
The target in experiment [11] is Serine/threonine-protein kinase pim-3 (Homo sapiens) (UniProt Q86V86). The experiment can be described thus: Inhibition of Pim-3 assessed as residual enzyme activity at 10 uM relative to untreated control.

Sequence of Tyrosine-protein kinase CSK (Homo sapiens) (P41240 2-450 limits assumed): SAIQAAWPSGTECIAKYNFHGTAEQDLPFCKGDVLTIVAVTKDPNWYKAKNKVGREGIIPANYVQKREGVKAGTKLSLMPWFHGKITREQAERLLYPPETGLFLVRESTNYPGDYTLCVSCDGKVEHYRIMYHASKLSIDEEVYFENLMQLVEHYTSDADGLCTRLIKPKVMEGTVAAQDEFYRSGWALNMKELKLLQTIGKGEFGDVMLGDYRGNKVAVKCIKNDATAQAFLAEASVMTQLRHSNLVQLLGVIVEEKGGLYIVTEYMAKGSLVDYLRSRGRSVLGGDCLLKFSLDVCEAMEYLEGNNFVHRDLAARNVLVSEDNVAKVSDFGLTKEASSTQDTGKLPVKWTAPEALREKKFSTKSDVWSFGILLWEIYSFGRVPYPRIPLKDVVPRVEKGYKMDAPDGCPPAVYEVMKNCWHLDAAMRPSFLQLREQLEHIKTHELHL
Sequence of Serine/threonine-protein kinase Nek7 (Homo sapiens) (Q8TDX7 whole entry, looked up): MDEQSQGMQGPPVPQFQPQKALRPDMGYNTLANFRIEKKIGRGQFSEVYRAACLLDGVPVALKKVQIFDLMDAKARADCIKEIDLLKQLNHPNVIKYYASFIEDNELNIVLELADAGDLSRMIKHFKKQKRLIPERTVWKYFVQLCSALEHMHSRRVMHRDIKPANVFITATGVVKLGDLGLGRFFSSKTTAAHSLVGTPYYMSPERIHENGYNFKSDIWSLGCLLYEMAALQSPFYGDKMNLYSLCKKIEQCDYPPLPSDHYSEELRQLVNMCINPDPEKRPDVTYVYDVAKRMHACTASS
Sequence of Serine/threonine-protein kinase pim-1 (Homo sapiens) (P11309 whole entry, looked up): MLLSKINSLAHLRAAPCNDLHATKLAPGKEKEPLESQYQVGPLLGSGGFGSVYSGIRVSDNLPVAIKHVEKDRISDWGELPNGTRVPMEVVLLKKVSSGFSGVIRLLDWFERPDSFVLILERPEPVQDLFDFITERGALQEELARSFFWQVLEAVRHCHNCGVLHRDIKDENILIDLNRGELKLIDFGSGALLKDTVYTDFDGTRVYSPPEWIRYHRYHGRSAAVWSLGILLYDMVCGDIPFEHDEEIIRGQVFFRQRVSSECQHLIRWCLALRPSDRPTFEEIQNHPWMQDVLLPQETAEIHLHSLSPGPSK
Sequence of Mitogen-activated protein kinase 8 (Homo sapiens) (P45983 whole entry): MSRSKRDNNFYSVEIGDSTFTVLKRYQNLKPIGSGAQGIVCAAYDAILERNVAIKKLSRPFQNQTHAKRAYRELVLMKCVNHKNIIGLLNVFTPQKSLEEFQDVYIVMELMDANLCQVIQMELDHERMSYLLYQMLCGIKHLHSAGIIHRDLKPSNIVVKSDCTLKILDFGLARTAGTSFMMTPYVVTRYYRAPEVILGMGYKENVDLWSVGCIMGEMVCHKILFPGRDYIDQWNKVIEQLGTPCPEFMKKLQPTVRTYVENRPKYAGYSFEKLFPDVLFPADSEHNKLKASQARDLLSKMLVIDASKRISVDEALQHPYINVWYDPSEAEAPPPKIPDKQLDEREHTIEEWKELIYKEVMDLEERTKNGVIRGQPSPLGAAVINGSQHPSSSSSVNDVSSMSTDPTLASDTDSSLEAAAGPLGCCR
Sequence of Aurora kinase B (Homo sapiens) (Q96GD4 whole entry): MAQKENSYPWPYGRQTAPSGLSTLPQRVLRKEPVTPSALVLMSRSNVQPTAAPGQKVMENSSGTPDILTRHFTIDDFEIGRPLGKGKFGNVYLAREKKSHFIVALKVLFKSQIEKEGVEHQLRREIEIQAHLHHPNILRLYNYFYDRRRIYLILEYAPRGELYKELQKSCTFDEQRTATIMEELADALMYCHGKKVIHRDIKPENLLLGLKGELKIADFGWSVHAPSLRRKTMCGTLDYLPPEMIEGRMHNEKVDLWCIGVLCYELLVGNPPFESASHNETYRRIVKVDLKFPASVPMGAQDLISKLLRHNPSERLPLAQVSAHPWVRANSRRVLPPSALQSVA
Sequence of Serine/threonine-protein kinase PLK1 (Homo sapiens) (P53350 whole entry): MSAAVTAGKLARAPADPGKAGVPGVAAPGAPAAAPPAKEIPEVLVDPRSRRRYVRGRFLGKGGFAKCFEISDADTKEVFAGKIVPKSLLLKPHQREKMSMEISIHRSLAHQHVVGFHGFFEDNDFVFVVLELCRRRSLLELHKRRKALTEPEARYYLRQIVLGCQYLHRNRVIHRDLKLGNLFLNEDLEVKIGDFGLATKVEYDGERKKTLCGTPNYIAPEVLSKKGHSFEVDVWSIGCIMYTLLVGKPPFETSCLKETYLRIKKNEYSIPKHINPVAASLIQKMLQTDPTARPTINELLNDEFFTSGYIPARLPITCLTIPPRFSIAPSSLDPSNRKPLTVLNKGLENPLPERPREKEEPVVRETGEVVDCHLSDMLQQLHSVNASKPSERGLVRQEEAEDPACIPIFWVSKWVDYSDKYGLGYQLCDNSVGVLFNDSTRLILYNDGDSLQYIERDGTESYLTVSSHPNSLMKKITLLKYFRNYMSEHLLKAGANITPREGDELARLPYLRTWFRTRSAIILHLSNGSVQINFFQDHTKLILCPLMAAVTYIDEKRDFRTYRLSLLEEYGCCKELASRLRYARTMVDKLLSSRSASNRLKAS

In the case of `c1ccc2c(c1)[nH]c1c2ccc2cc[nH]c21`, the Activity was found to be 102% in experiment [1]; 55% in [2]; 98% in experiment [3]; 90% in [4]; 111% in [5]; 67% in experiment [6]. The Activity was found to be 104% in experiment [7]; 96% in [8]; 106% in [9]; 20% in experiment [10]; 38% in [11].
For the compound `O=Cc1c[nH]c2c1ccc1c3ccccc3[nH]c12`, the Activity in experiment [1] is 102%; in experiment [2], 20%; in [3] it was 74%; in experiment [4], 33%; in experiment [5] it was 91%; in experiment [6], 68%. Also, the figures for the Activity in [7], in experiment [8] and in experiment [9] were 88%, 89% and 71%, respectively.
Regarding `O=Cc1c[nH]c2ccc3c4ccccc4[nH]c3c12`, the Activity was determined as 113% in experiment [1]; 112% in experiment [2]; 87% in experiment [3]; 88% in [4]; 106% in [5]; 92% in [6]. Further, the Activity in experiment [7] is 100%; in experiment [8], 95%; in experiment [9], 108%; in experiment [10], 79%; in [11] it was 102%.
For the compound `c1ccc2c(c1)[nH]c1c3cc[nH]c3ccc21`, the Activity in [1] was 116%; in experiment [2], 47%; in experiment [3] it was 72%; in experiment [4], 71%; in [5], 105%; in experiment [6], 67%. Further, the Activity in experiment [7] is 96%; in experiment [8], 92%; in experiment [9] it was 110%; in [10] it was 53%; in experiment [11] it was 29%.
